Experiment [1] is described as follows: Inhibition of ADP-BODIPY binding to Thermotoga maritima HK853 by fluorescence polarization assay.
The subject of experiment [2] is Pseudomonas aeruginosa. The experiment can be described thus: Bactericidal activity against methicillin-sensitive Pseudomonas aeruginosa PAO1 at 400 uM after 18 hrs by resazurin-dye based fluorescence assay. The class given is functional, organism-based. Summed up: (§1)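 Viability of methicillin-sensitive S. aureus and P. aeruginosa after treatment, judged by optical density and resazurin indicator dye relative to a DMSO control.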

In experiment [3] the test system is Pseudomonas aeruginosa. Briefly: Antibiofilm activity against methicillin-sensitive Pseudomonas aeruginosa PAO1 at 112.5 to 500 uM after 18 hrs by crystal violet staining-based assay. The class given is functional, organism-based. In a few lines:
(§2)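 Biofilm formation by S. aureus and P. aeruginosa quantified by crystal violet staining, compared against DMSO-treated bacteria.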

The nature of experiment [4]: Inhibition of ADP-BODIPY binding to Thermotoga maritima HK853 after day 1 by fluorescence polarization assay.
For experiment [5], the system named is Staphylococcus aureus. The experiment can be described thus: Antibiofilm activity against methicillin-sensitive Staphylococcus aureus MSSA 447 at 112.5 to 500 uM after 18 hrs by crystal violet staining-based assay. The class given is functional, organism-based. In a few lines: as §2
A short description of experiment [6]: Inhibition of Thermotoga maritima HK853 autophosphorylation using compound at non-aggregating concentration after 30 mins in presence of [gamma-33P]-ATP by phosphorescence-based assay. In a few lines: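 Coupled competition-aggregation assay with HK853 (T. maritima) and VicK (S. pneumoniae); enzymatic autophosphorylation followed with [γ-33P]ATP.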
Experiment [7] concerns Staphylococcus aureus. Briefly: Bactericidal activity against methicillin-sensitive Staphylococcus aureus MSSA 447 at 400 uM after 18 hrs by resazurin-dye based fluorescence assay. The class given is functional, organism-based. In a few lines: as §1
Background: The colour change of resazurin is a common sign of viable cells or microbes.

Experiment [8] can be described thus: Inhibition of ADP-BODIPY binding to Thermotoga maritima HK853 in presence of Triton X-100 by fluorescence polarization assay.
Experiment [9] concerns Thermotoga maritima. The experiment can be described thus: Inhibition of ADP-BODIPY binding to Thermotoga maritima HK853 at 100 uM by fluorescence polarization assay. (Polarisation of emitted light reports the rotation of a fluorescent probe.)
Experiment [10] is described as follows: Inhibition of ADP-BODIPY binding to Thermotoga maritima HK853 after day 2 by fluorescence polarization assay.
Experiment [11] has as its system Thermotoga maritima. Briefly: Induction of Thermotoga maritima HK853 aggregation up to 500 uM in presence of glutaraldehyde by PAGE analysis.
Experiment [12] deals with Sensor histidine kinase VicK/WalK (Streptococcus pneumoniae). The experiment can be described thus: Induction of Streptococcus pneumoniae VicK aggregation up to 500 uM in presence of glutaraldehyde by PAGE analysis.

These results are taken from ChEMBL document CHEMBL4270516, “Screening serine/threonine and tyrosine kinase inhibitors for histidine kinase inhibition” (Bioorg Med Chem, 2018).

Active and inactive are the calls of the source. The calls are words filed in the database; no cut-off is given here. Some results are limits rather than exact numbers.

For orientation: IC50 means the concentration that gives 50% inhibition. The inhibition is the relative decrease from the control value, in per cent. On to `Fc1ccc(-c2c(-c3ccncc3)[nH]c3nccnc23)cc1`, for which the IC50 in experiment [1] is 23.7 µM; in experiment [4], 2.7 µM; in experiment [6] it was 101 µM; in experiment [8] it was 22.5 µM; in experiment [10], 6.26 µM. In addition, the result in the experiment with Pseudomonas aeruginosa [2], in the experiment on Pseudomonas aeruginosa [3], in the experiment on Staphylococcus aureus [5] and in the experiment on Staphylococcus aureus [7] was inactive. In addition, the inhibition in the experiment with Thermotoga maritima [9] turned out to be 79.9%.

Compound `Cn1c(-c2ccncc2)c(-c2ccc(F)cc2)c2ncccc21` returned an inhibition in the experiment on Thermotoga maritima [9] of 15%.

The compound `OCCn1c(-c2ccncc2)c(-c2ccc(F)cc2)c2ncccc21` gave an inhibition in the experiment with Thermotoga maritima [9] of 5.8%.

As to `Cn1cc(C2=C(c3cccc(NCC(O)CO)c3)C(=O)NC2=O)c2cc(Cl)ccc21` (stereo unspecified), the figures for the half-inhibitory concentration (IC50) in [1] and in [8] were 21.9 µM and 24.4 µM, respectively. For the same compound, the result (in the experiment on Thermotoga maritima [11]; in experiment [12]) was Active. This compound displayed an inhibition in the experiment on Thermotoga maritima [9] of 79.2%.

Regarding `COc1cc[nH]c1/C=C1\C(=O)Nc2ccc([N+](=O)[O-])c(C3CC[C@@H](O)C3)c21` (stereo partly specified), the half-maximal inhibitory concentration (IC50) in experiment [1] amounted to 12 µM; in experiment [8], 13 µM. Besides, the outcome (in the experiment with Thermotoga maritima [11]; in [12]) was Active. The inhibition in the experiment on Thermotoga maritima [9] was determined as 66.3%.

Regarding `Fc1ccc(-c2c(-c3ccncc3)n(CCN3CCOCC3)c3cccnc23)cc1`, in the experiment with Thermotoga maritima [9], the inhibition came out at 4.8%.

`Fc1ccc(-c2c(-c3ccncc3)[nH]c3cccnc23)cc1`: in the experiment with Thermotoga maritima [9], the inhibition stood at 6.5%.

In the case of `Nc1ncnc2c1ncn2[C@@H]1O[C@H](COP(=O)(O)OP(=O)(O)O)[C@@H](O)[C@H]1O` [ADENOSINE DIPHOSPHATE], in experiment [6], the IC50 was 13.7 µM.

On to `CONC1=NC(=O)/C(=C/c2ccc3ncccc3c2)S1`, for which the IC50 in experiment [1] was 21.6 µM; in experiment [6], 124 µM; in experiment [8] it was 27.1 µM. Moreover, the inhibition in the experiment on Thermotoga maritima [9] stood at 90.1%.

`CNc1ncc2cc(Oc3ccc(F)cc3F)c(=O)n(C)c2n1`: the IC50 in [1] is 19.1 µM; in [6] it was 106 µM; in experiment [8] it was 15.2 µM. Moreover, the result (with Thermotoga maritima [11]; in experiment [12]) was Active. Besides, the inhibition in the experiment on Thermotoga maritima [9] was determined as 74.7%.

As for `O=C1C(c2c[nH]c3ccccc23)=C(c2c[nH]c3ccccc23)C(=O)N1O`, the values for the IC50 in experiment [1] and in experiment [8] were 96 µM and > 300 µM, respectively. The result (in the experiment on Thermotoga maritima [11]; in experiment [12]) was Active. The compound further yielded an inhibition in the experiment on Thermotoga maritima [9] of 81.2%.

On to `Cc1cc(C)c2c(n1)sc1c(N)ncnc12`, for which the values for the 50% inhibitory concentration (IC50) in experiment [1], in experiment [6] and in experiment [8] were 38.3 µM, 99 µM and 42.2 µM, respectively. The same compound displayed an inhibition in the experiment with Thermotoga maritima [9] of 73.7%.

In the case of `O=C1N=C(N[C@H](CO)c2ccccc2)S/C1=C\c1ccc2ncccc2c1`, the values for the concentration for half-maximal inhibition (IC50) in [1], in [6] and in experiment [8] were 12 µM, 282 µM and 12 µM, respectively. In addition, the outcome (in the experiment with Thermotoga maritima [11]; in experiment [12]) was Active. Besides, in the experiment on Thermotoga maritima [9], the inhibition turned out to be 65.5%.

As to `Nc1ncnc2c1ncn2[C@@H]1O[C@H](COP(=O)(O)OP(=O)(O)NP(=O)(O)O)[C@@H](O)[C@H]1O`, the IC50 in experiment [6] was found to be 48.2 µM.

As to `O=[N+]([O-])c1ccc2c(c1)C(c1ccccc1Cl)=Nc1c[nH]nc1N2`, the half-inhibitory concentration (IC50) in experiment [1] turned out to be 26.2 µM; in experiment [8], 160 µM. Moreover, the outcome (in the experiment with Thermotoga maritima [11]; in experiment [12]) was Active. The compound further registered an inhibition in the experiment with Thermotoga maritima [9] of 98.1%.
